Assay results reported in PubChem BioAssay AID2805 (Sanford-Burnham Center for Chemical Genomics, 2010).
About 780 (0.24%) of roughly 330,000 compounds were called active. The sample holds actives, similar compounds and a random draw of the others, so the mix is not that of the screen. Values without a mark were called inactive.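 The calls were made as follows: active = activation factor of at least 2 at 20 µM; inactive = the rest.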

system: intestinal alkaline phosphatase [Mus musculus]; test: mouse intestinal phosphatase enzyme activation – biochemical, luminescence, uHTS, primary screen (AID 2805); conditions: muIAP, CDP-Star luminescence, 30 min; at 10 µM; stronger effect = higher value; 1 = vehicle-only enzyme signal, 0 = enzyme-free wells
Summary of the method: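 also added = chemiluminescent substrate CDP-Star | test system = mouse IAP enzyme | signal = chemiluminescence readout | compound = DMSO-dissolved test compounds | incubation = 30 min at room temperature | benchmarks = DMSO wells, no-enzyme wells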

Point of comparison: `O=C(CNC(=O)c1ccccc1Br)NNC(=O)c1cccs1`, activation factor 0.934. Against it:
- COC(=O)Cc1ccc(NC(=S)NCc2ccc(Cl)cc2)cc1 — higher, 1.52
- O=C(NCc1ccc2c(c1)OCO2)C12CC3CC(CC(C3)C1)C2 — higher, 0.999
- CCC(=O)N1c2ccccc2NC2=C(C(=O)CCC2)C1c1ccco1 (configuration not stated) — higher, 1.01
- CCOC12CC(C)(C)CC(C)(CC3=C1C(=O)CC(C)(C)C3)C2 (configuration not stated) — higher, 1.02
- COc1cc(CN2CCN(Cc3ccc(C)cc3)CC2)c([N+](=O)[O-])cc1OC — lower, 0.893
- COC(=O)c1cc(S(=O)(=O)NCC2CCN(Cc3ccc(Cl)cc3)CC2)cn1C — higher, 1.12
- O=C(NCCN1CCOCC1)Nc1cccc(Cl)c1 — higher, 0.941
- O=C(CN1CCN(Cc2ccccc2)CC1)Nc1ccc(F)c(F)c1 — higher, 1.1
- COc1ccc(Cl)cc1NC(=O)NCC1CCN(Cc2ccccc2F)CC1 — higher, 1.56
- COc1cc(NC(=O)C2=CC(c3ccc(C)cc3)=NS(=O)(=O)N2C)cc(OC)c1OC — lower, 0.84
- Cc1ccccc1NC(=O)NCC1CCN(Cc2cccc(Cl)c2)CC1 — higher, 1.72
- CC(=O)N1CCN(CC(=O)Nc2ccc(C)c(F)c2)CC1 — higher, 1.06
- COc1cc(OC)cc(-c2nc3ccccc3c(=O)n2NC(=O)c2cccnc2Cl)c1 — higher, 0.962
- CCCn1nnnc1NC(=O)COc1ccc(Cl)cc1C — higher, 0.94
- CCCSc1ccc([C@H]2N[C@@](Cc3ccccc3)(C(=O)OC)[C@H]3C(=O)N(C)C(=O)[C@@H]23)cc1 — higher, 1.04
- CCN1CCN(C(=O)c2cc3cc4ccc(OC)cc4nc3s2)CC1 — higher, 1.07
- CCc1cc2c(=O)n(-c3ccccc3)c(SCC(=O)O)nc2s1 — higher, 1.03
- C=CCCC(=O)Nc1nc(C)c(-c2csc(Nc3ccc(Cl)cc3)n2)s1 — lower, 0.878
- S=C(NC1CCCCC1)NN1CCOCC1 — higher, 0.975
- Cc1cccc(-c2oc3ccc(-c4ccc5c(c4)OCO5)cc3c2C#Cc2cncn2C)c1 — higher, 0.937
- Cc1cc(NC(=O)CCC(=O)N(CC(=O)NCC2CCCO2)c2ccccc2C)no1 (configuration not stated) — lower, 0.924
- COc1ccc(OC)c(NC(=O)c2ccc3c(c2)CCN3S(C)(=O)=O)c1 — lower, 0.846
- COCCCNC(=S)NCCNc1nc2cc(C)c(C)cc2cc1C#N — higher, 1.01
- COc1cccc2c(C)c(C(=O)O)[nH]c12 — higher, 0.981
- O=C(C1=C[C@H](c2ccc(C(F)(F)F)cc2)C[C@H](OCc2ccc(CO)cc2)O1)N1CCN(Cc2ccccc2)CC1 — higher, 1.05
- COC(=O)c1scc(S(=O)(=O)C(C)(C)C)c1-n1cccc1 — higher, 0.97
- N#CC1=C(N)Oc2[nH]c(=S)[nH]c(=O)c2C12C(=O)Nc1ccccc12 (configuration not stated) — higher, 1
- O=c1[nH]c(CN2CCOCC2)nc2scc(-c3ccccc3)c12 — higher, 1.04
- COCc1cc(=O)n2[nH]c(C)c(-c3ccccc3)c2n1 — higher, 1.04
- Cc1ccc(NC(=S)Nc2ccc(F)cc2)cc1 — higher, 1.03
- CC(C)CNC(=S)Nc1ccc(F)cc1 — higher, 1.15
- COc1ccccc1-c1nn(Cc2ccccc2)cc1C(=O)N1CCN(c2ncccn2)CC1 — higher, 0.95
- O=C(CSc1cccc[n+]1[O-])NCCCc1ccccc1 — higher, 1.02
- O=C(Nc1ccccc1)Nc1nnc(COc2ccccc2F)s1 — lower, 0.892
- Cc1ccc(NC(=O)Nc2cc(-c3ccccc3)nn2C)cc1Cl — higher, 1.48
- Cc1cc(C(=O)NCCc2ccc(Cl)cc2)n(-c2ccccc2)n1 — higher, 1.02
- N#CCCCn1c(O)c(N=NC(=O)C(O)c2ccccc2)c2ccccc21 (configuration not stated) — higher, 0.987
- CCC1CCCCN1C(=S)Nc1ccc(SC(F)F)cc1 (configuration not stated) — lower, 0.894
- CCN(CC)c1nc(-c2ccccc2)cc(C(F)(F)F)c1C#N — higher, 0.949
- CS(=O)(=O)Nc1ccc(C(=O)N2CCCC2)cc1 — higher, 0.947
- O=C(CN1CCC(NC(=O)Nc2ccccc2)CC1)Nc1cccc([N+](=O)[O-])c1 — higher, 1.02
- O=C(Nc1cccc(F)c1)NC1CCCc2ccccc21 (configuration not stated) — higher, 0.963
- CC(C)(C)NS(=O)(=O)c1ccc(NC(=O)NC2CCCCC2)cc1 — higher, 1.7
- Cc1c(Cl)cccc1NC(=O)NCCCN1CCCC1=O — higher, 1.01
- C/C(CC(=O)Nc1cccc(F)c1)=N\NC(=O)C(=O)NC1CCCCC1 — lower, 0.807
- COc1cccc(NC(=O)CN2CCN(CC(=O)Nc3ccccc3Cl)CC2)c1 — higher, 0.978
- CC(C)c1ccc(NC(=O)NC2CCCCC2)cc1 — higher, 1.77
- CSCC(=O)N1CCCC(C(=O)c2cc(F)ccc2F)C1 (configuration not stated) — higher, 0.984
- O=C(OCC1O[C@@H](OC(=O)c2cc(O)c(O)c(O)c2)[C@@H](OC(=O)c2cc(O)c(O)c(O)c2)[C@@H](OC(=O)c2cc(O)c(O)c(O)c2)[C@@H]1OC(=O)c1cc(O)c(O)c(O)c1)c1cc(O)c(O)c(O)c1 (some centres not stated) — lower, 0.831
- CN(Cc1ccccc1)C(=O)COC(=O)/C=C/c1ccc2c(c1)OCO2 — higher, 0.965
- CCc1ccccc1N1CN(Cc2ccco2)CNC1=S — higher, 0.992
- COc1c(O)cccc1-c1nnn(CCC(=O)OCC(=O)c2ccccc2)n1 — higher, 0.984
- Cc1cccc(NC(=S)Nc2ccc(Cl)c(Cl)c2)c1 — higher, 1.16
- Cc1cccc(NC(=S)NC23CN4CN(CN(C4)C2)C3)c1 — higher, 0.962
- O=C(c1ccc(O)cc1)c1ccc(C(=O)O)c(C(=O)O)c1 — higher, 1.01
- CC(=O)c1cccc(NC(=O)N2CCCC2C(=O)NCCC(C)C)c1 (configuration not stated) — higher, 0.988
- O=C(NCCOc1ccccc1Cl)C(=O)Nc1ccccc1 — higher, 0.98
- O=C(COc1ccccc1F)NNC(=O)c1cc(Br)ccc1Cl — lower, 0.932
- O=C(Cn1ncc2c3ccccc3n(Cc3ccccc3)c2c1=O)NCCCN1CCOCC1 — higher, 0.993
- C=C(Br)Cn1c(CCCC)nc2ccccc21 — higher, 0.968
- COc1ccc(NC(=O)N(C)C[C@H]2Oc3ccc(NC(=O)C4CC4)cc3C(=O)N([C@H](C)CO)C[C@@H]2C)cc1 — higher, 1.05
- C[C@H](CO)N1C[C@H](C)[C@@H](CN(C)C(=O)Nc2ccc3c(c2)OCO3)Oc2c(cccc2N(C)C)C1=O — higher, 0.974
- COc1ccc(S(=O)(=O)NCC(=O)NC2CC2)cc1OC — higher, 0.966
- O=C(CN1CCC(O)(c2cccc(C(F)(F)F)c2)CC1)NCCc1ccccc1 — lower, 0.933
- CC(=O)Nc1cccc(C(=O)OCN2C(=O)c3ccccc3C2=O)c1 — lower, 0.892
- CC(=O)N(CC(O)CO)c1c(I)c(C(=O)NCC(O)CO)c(I)c(C(=O)NCC(O)CO)c1I (configuration not stated) — higher, 1.05
- Cc1cc(C)c(S(=O)(=O)c2ccccc2)c(OC(=O)c2c(F)cccc2Cl)n1 — lower, 0.919
- N=c1c2c(-c3ccccc3)c(-c3ccccc3)n(Cc3ccccc3)c2ncn1CCCO — higher, 0.982
- COc1ccc(C)cc1NC(=O)NCCCCc1ccccc1 — higher, 1.36
- Cc1ccc(CN(C)Cc2cc(=O)oc3cc(C)c(Cl)cc23)cc1 — higher, 0.989
- S=C(Nc1ccc(Br)cc1)NC1CCN(Cc2ccccc2)CC1 — higher, 1.46
- O=S(=O)(NCCCc1ccccc1)c1ccc(Br)cc1 — higher, 1.03
- CC(NC(=S)Nc1ccccc1)C1COc2ccccc2O1 (configuration not stated) — higher, 1.67
- CCCN(CC1COc2ccccc2O1)C(=S)Nc1ccc(C)cc1 (configuration not stated) — higher, 1.14
- COCCNC(=O)c1ccc(S(=O)(=O)c2ccc(Cl)cc2)c(NC(C)=O)c1 — lower, 0.896
- O=C(NCC1CCCO1)c1ccccc1-c1nc(-c2ccccc2Cl)no1 (configuration not stated) — lower, 0.926
- CCOC(=O)c1cccc(NC(=O)CN(c2ccc(C)cc2)S(=O)(=O)c2c(C)noc2C)c1 — higher, 1.37
- Cc1noc(C)c1S(=O)(=O)N(CC(=O)NCc1ccc(Cl)cc1)c1ccc2c(c1)OCO2 — higher, 1.12

`S=C(NCc1ccc(Cl)cc1)NC12CC3CC(CC(C3)C1)C2` was tested, and the activation factor was 3.89 (active).
With `Cc1ccc(C)c(CN2CCC(CNC(=O)Nc3ccc(C)c(F)c3)CC2)c1` the activation factor was 4.63 (active).
For `O=C(NCC1CCN(Cc2ccccc2Cl)CC1)Nc1cccc(Cl)c1`, the activation factor was 3.53 (active).
For `COc1cc(NC(=O)NCC2CCN(Cc3ccc(C)cc3)CC2)cc(OC)c1OC`, the activation factor was 2.24 (active).
For `Cc1cccc(CN2CCC(CNC(=O)Nc3ccc(F)c(Cl)c3)CC2)c1`, the activation factor was 3.26 (active).
`CC(NC(=S)Nc1ccc(OC(F)F)cc1)c1ccc(F)cc1` (configuration not stated) was tested, and the activation factor was 2.2 (active).
For `Cc1cc(NC(=O)Nc2ccc(Cl)cc2)n(-c2ccccc2)n1`, the activation factor was 2.3 (active).
With `Cc1c(Cl)cccc1NC(=O)Nc1ccc(C(=O)N2CCCC2)cc1` the activation factor was 2 (active).
`Cc1cc(C)cc(NC(=O)NC2CCN(CC(=O)Nc3cccc(Cl)c3C)CC2)c1` was tested, and the activation factor was 5.45 (active).
`Cc1cc(C)cc(NC(=O)NC2CCCCCCC2)c1` was tested, and the activation factor was 4.34 (active).
With `O=C(Nc1cccc(F)c1)NC1CCCCCCC1` the activation factor was 2.46 (active).
In the case of `Cc1cccc(NC(=S)NCCN(C2CCCCC2)C2CCCC2)c1`, the activation factor is reported as 2.13 (active).
For `O=C(NCCOc1ccccc1F)Nc1ccc(Br)cc1`, the activation factor was 2.2 (active).
`COc1ccc(NC(=O)Nc2ccc3c(c2)C(=O)N([C@H](C)CO)C[C@H](C)[C@@H](CN(C)C(=O)Nc2ccc4c(c2)OCO4)O3)cc1` was tested, and the activation factor was 2.74 (active).
With `OCCCN1c2ccccc2Nc2nnc(-c3ccccc3)cc21` the activation factor was 2.5 (active).
For `S=C(NCC1COc2ccccc2O1)Nc1ccc(Br)cc1` (configuration not stated), the activation factor was 3.2 (active).
For `S=C(NCCCc1ccccc1)Nc1ccc(Br)cc1`, the activation factor was 2.09 (active).
`Cc1noc(C)c1S(=O)(=O)N(CC(=O)Nc1ccc2c(c1)OCCO2)c1ccc(C(C)C)cc1` was tested, and the activation factor was 2.03 (active).
